Reference: ChEMBL document CHEMBL3352721, “Identification, optimization, and pharmacology of acylurea GHS-R1a inverse agonists” (J Med Chem, 2014)
≈ marks a conversion by molar mass, not a printed value. Calls of active or inactive are those of the source. No cut-off for these calls is given here.

Experiments:
[1] = test system: Mus musculus; assay: Increase in food intake in po dosed C57Bl6j mouse free feeding model measured over 24 hrs period; format: functional
In short: (§1)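 Male mice (C57Bl6j, GHSr1-/- or wild-type littermates) were acclimatized 3 weeks to reversed light-dark, then individually housed 7 days and grouped (n=10-12) by baseline intake and body weight. Suspensions in 1% Pluronic F127 or vehicle were gavaged at 10 mL/kg about 1 h before dark onset. Pre-weighed food was reweighed at 2, 4, 6 and 24 h.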

[2] = Volume of distribution at steady state in Han-Wistar rat at 2 mg/kg, iv; format: ADME, organism-based; set-up: dose 2 mg/kg, route intravenous; conditions: in vivo, read-out: Vdss
In short: (§2)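 Male HW rats, beagle dogs or CD-1 mice received an IV bolus in 5% DMSO/95% hydroxypropyl-β-cyclodextrin (30% w/v). EDTA plasma was sampled over 24 h and assayed by LC/MS/MS after acetonitrile protein precipitation. CL and Vss were obtained by non-compartmental analysis.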

[3] = Oral bioavailability in CD1 mouse at 5 mg/kg; format: ADME, organism-based; conditions: in vivo
In short: (§3)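 Oral gavage in male HW rats, beagle dogs or CD-1 mice, vehicle Pluronic F127 in water. EDTA plasma was collected over 24 h and quantified by LC/MS/MS after acetonitrile precipitation. Cmax and bioavailability were obtained by non-compartmental analysis against IV data.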

[4] = Lipophilicity, logD of the compound; format: physicochemical; conditions: octanol/water
[5] = Clearance in Han-Wistar rat at 2 mg/kg, iv; format: ADME, organism-based; set-up: dose 2 mg/kg, route intravenous; conditions: in vivo; in short: as §2
[6] = Oral bioavailability in beagle dog at 1 mg/kg; format: ADME, organism-based, Canis lupus familiaris; conditions: in vivo; in short: as §3
[7] = Clearance in CD1 mouse at 2 mg/kg, iv; format: ADME, organism-based; set-up: dose 2 mg/kg, route intravenous; conditions: in vivo; in short: as §2
[8] = molecular target: Growth hormone secretagogue receptor type 1 (Homo sapiens, UniProt Q92847); assay: Displacement of [125I]human ghrelin from human GHS-R1a expressed in HEK cell membranes after 60 mins by gamma counting method; set-up: species or system HEK293
Chain of Growth hormone secretagogue receptor type 1 (Q92847 whole entry): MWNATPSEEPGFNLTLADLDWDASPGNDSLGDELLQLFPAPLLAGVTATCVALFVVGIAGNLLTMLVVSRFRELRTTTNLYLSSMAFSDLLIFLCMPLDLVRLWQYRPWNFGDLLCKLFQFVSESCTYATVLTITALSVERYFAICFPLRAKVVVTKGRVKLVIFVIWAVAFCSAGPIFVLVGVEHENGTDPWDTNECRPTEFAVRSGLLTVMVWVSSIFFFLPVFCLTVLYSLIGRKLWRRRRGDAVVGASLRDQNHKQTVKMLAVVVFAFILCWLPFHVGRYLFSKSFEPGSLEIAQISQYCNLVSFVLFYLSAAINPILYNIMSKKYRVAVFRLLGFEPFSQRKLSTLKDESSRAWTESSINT

[9] = Unbound fraction in Han-Wistar rat plasma; format: ADME, cell-free
[10] = Displacement of [125I]human ghrelin from mouse GHS-R1a expressed in HEK cell membranes after 60 mins by gamma counting method; conditions: hek293
In short: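 HEK cell membranes stably overexpressing mouse or rat GHS-R1a (4 µg/well) incubated 60 min at rt with 20 pM [125I]human ghrelin and competing compound. Buffer: 50 mM Tris-HCl, 5 mM MgCl2, 0.01% BSA, pH 7.4, plus 10 µM methyl arachidonyl fluorophosphonate. Stopped by filtration over PEI-soaked GF/C filters with ice-cold washes, then gamma counting. IC50 is the mean of ≥2 independent determinations.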

[11] = Ratio of plasma concentration in C57Bl6j mouse free feeding model at 30 mg/kg, po after 2 hrs to IC50 for mouse GHS-R1a expressed in HEK cell membranes; format: ADME, organism-based, HEK293; set-up: dose 30 mg/kg, route oral; conditions: in vivo
In short: (§4)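 Male mice were kept on a reversed light cycle and given a 1% Pluronic F127 suspension orally (10 mL/kg) about 1 h before dark. Plasma exposure was corrected for mouse plasma protein binding and divided by mouse GHS-R1a binding IC50. Binding was 20 pM [125I]ghrelin displacement on HEK membranes, 60 min rt, pH 7.4, read by gamma counting.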

[12] = Cmax in Han-Wistar rat at 2 mg/kg, po; format: ADME, organism-based; set-up: dose 2 mg/kg, route oral; conditions: in vivo; in short: as §3
[13] = test system: MDR1; assay: Apparent permeability in MDCK cells expressing MDR1 at 10 uM assessed as apical to basolateral side transport; format: ADME, cell-based, Canis lupus familiaris; conditions: dog
In short: (§5)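 MDCK-MDR1 monolayers incubated with compound at 10 µM; permeability measured in both A→B and B→A directions, giving Papp A-B (x10^6 cm/s) and the efflux ratio.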

[14] = Oral bioavailability in Han-Wistar rat at 2 mg/kg; format: ADME, organism-based; conditions: Han-Wistar, in vivo; in short: as §3
[15] = Unbound fraction in CD1 mouse plasma; format: ADME, cell-free
[16] = test system: Mus musculus; assay: Increase in food intake in po dosed C57Bl6j mouse free feeding model measured in 2 hrs intervals; format: functional, organism-based; in short: as §1
[17] = Unbound fraction in beagle dog plasma; format: ADME, cell-free, Canis lupus familiaris
[18] = Ratio of plasma concentration in C57Bl6j mouse free feeding model at 30 mg/kg, po after 6 hrs to IC50 for mouse GHS-R1a expressed in HEK cell membranes; format: ADME, organism-based, HEK293; set-up: dose 30 mg/kg, route oral; conditions: in vivo; in short: as §4
[19] = test system: MDR1; assay: Efflux ratio in MDCK cells expressing MDR1 at 10 uM; format: ADME, cell-based, Canis lupus familiaris; conditions: dog; in short: as §5
[20] = Volume of distribution at steady state in beagle dog at 1 mg/kg, iv; format: ADME, organism-based, Canis lupus familiaris; set-up: dose 1 mg/kg, route intravenous; conditions: in vivo, read-out: Vdss; in short: as §2
[21] = Volume of distribution at steady state in CD1 mouse at 2 mg/kg, iv; format: ADME, organism-based; set-up: dose 2 mg/kg, route intravenous; conditions: in vivo, read-out: Vdss; in short: as §2
[22] = Cmax in beagle dog at 1 mg/kg, po; format: ADME, organism-based, Canis lupus familiaris; set-up: dose 1 mg/kg, route oral; conditions: in vivo; in short: as §3
[23] = Cmax in CD1 mouse at 5 mg/kg, po; format: ADME, organism-based; set-up: dose 5 mg/kg, route oral; conditions: in vivo; in short: as §3
[24] = Clearance in beagle dog at 1 mg/kg, iv; format: ADME, organism-based, Canis lupus familiaris; set-up: dose 1 mg/kg, route intravenous; conditions: in vivo; in short: as §2
[25] = Aqueous solubility at pH 7.4 under thermodynamic conditions; format: physicochemical; conditions: buffer, read-out: Therm_solubility
In short: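 Thermodynamic solubility measured from solid samples in aqueous medium at pH 7.4.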

[26] = molecular target: Growth hormone secretagogue receptor type 1 (Rattus norvegicus) (UniProt O08725); assay: Displacement of [125I]human ghrelin from rat GHS-R1a expressed in HEK cell membranes after 60 mins by gamma counting method; conditions: hek293
Chain of Growth hormone secretagogue receptor type 1 (Rattus norvegicus) (O08725 whole entry, looked up): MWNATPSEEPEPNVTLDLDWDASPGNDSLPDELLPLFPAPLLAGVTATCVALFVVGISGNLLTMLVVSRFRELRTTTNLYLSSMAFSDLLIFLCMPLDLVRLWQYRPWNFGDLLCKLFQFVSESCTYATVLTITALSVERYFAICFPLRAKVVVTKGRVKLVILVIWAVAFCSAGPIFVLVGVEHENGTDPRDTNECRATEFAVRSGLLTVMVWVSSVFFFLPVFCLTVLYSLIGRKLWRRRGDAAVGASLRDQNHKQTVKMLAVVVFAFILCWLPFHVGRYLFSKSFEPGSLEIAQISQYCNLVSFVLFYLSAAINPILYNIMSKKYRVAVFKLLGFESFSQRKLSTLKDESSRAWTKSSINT

[27] = Ratio of plasma concentration in C57Bl6j mouse free feeding model at 30 mg/kg, po after 1 hr to IC50 for mouse GHS-R1a expressed in HEK cell membranes; format: ADME, organism-based, HEK293; set-up: dose 30 mg/kg, route oral; conditions: in vivo; in short: as §4
[28] = Ratio of drug level in homogenized brain to plasma in CD1 mouse at 2.7 mg/kg, po measured after 6 hrs by LC-MS/MS method; format: ADME, organism-based; set-up: dose 2.7 mg/kg, route oral; conditions: read-out: BPR
In short: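 Brain homogenate and plasma drug levels were taken 6 h after oral dosing, and their ratio was reported. Plasma was assayed by LC/MS/MS after acetonitrile protein precipitation.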

[29] = Cmax in CD1 mouse at 2 mg/kg, po by LC-MS/MS method; format: ADME, organism-based; set-up: dose 2 mg/kg, route oral; conditions: in vivo; in short: as §3
[30] = Ratio of free drug level in homogenized brain to plasma in CD1 mouse measured 6 hrs after oral dosing by LC-MS/MS method; format: ADME
In short: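 CD-1 mice dosed PO in 1% Pluronic F127. Drug was measured in homogenized brain and in plasma 6 h after dosing and expressed as a brain:plasma ratio. The free ratio used free fraction measured in mouse plasma and rat brain (brain slice or brain homogenate).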

With `CN1CCN(CCCS(=O)(=O)c2ccc3nc(NC(=O)NC(=O)c4ccccc4Cl)sc3c2)CC1` the Activity [1] was 19%, the Vd [2] was 4.9 L/kg and the bioavailability [3] was 40%. It also gave a logD [4] of 1.8, a clearance [5] of 24 mL/min/kg and a bioavailability [6] of 51%. It also gave a clearance [7] of 35 mL/min/kg, an IC50 [8] of 1.3 nM and a fraction unbound [9] of 0.08. The IC50 [10] was 4.9 nM, the Ratio [11] was 220 and the Cmax [12] was 340 nM. For the same molecule, the Papp A→B at 10 µM [13] was 7.1 ×10⁻⁶ cm/s, the bioavailability [14] was 125% and the fraction unbound [15] was 0.13. For the same molecule, the Activity [16] was “Active”, the fraction unbound [17] was 0.096 and the Ratio [18] was 20. For the same molecule, the efflux ratio at 10 µM [19] was 4.2, the Vd [20] was 4 L/kg and the Vd [21] was 4.5 L/kg. The Cmax [22] was 200 nM, the Cmax [23] was 710 nM and the clearance [24] was 8.1 mL/min/kg. For the same molecule, the solubility thermodynamic [25] was 280 µM (≈ 150 µg/mL), the IC50 [26] was 3.6 nM and the Ratio [27] was 310.
With `CN1CCC(S(=O)(=O)c2ccc3nc(NC(=O)NC(=O)c4cc5c(cc4Cl)CCN5C)sc3c2)CC1` the logD [4] was 2.8, the IC50 [8] was 7.2 nM and the Papp A→B at 10 µM [13] was 5.1 ×10⁻⁶ cm/s. The Kp at 6 h [28] was 0.15, the efflux ratio at 10 µM [19] was 1.2 and the Cmax [29] was 3000 nM. It also gave a Kp uu at 6 h [30] of 0.072.
